The source of these data is ChEMBL document CHEMBL1131373, “Novel nonpeptide CCK-B antagonists: design and development of quinazolinone derivatives as potent, selective, and orally active CCK-B antagonists” (J Med Chem, 1998).

A word on the clearance: it is a measure of how efficiently the substance is removed, as volume per time. Read a high clearance as efficient removal. Usually Cmax stands for the highest concentration seen after dosing. The Tmax is the time at which the peak concentration occurs. Broadly, the IC50 is the midpoint of a concentration-inhibition curve. High values mean weaker potency, low ones greater potency.

A short description of series [1]: The compound was tested for systemic plasma clearance(CL) in rats and is expressed in mL/min/kg. It is filed as ADME, organism-based. To be noted: rat. The essentials: (§1)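 Fasted male Wistar rats, three per group, given a single oral nominal dose of 10 mg/kg or a single iv nominal dose of 5 mg/kg. Vehicle was either 25:40:35 ethanol/PEG400/5% dextrose water or 10:40:50 dimethylacetamide/PEG400/5% dextrose water. Heparinized plasma taken from a jugular vein cannula at serial times out to 24 h and assayed by validated HPLC-fluorescence. Noncompartmental analysis; %F = dose-normalized po AUC/iv AUC.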

Series [2] can be described thus: The compound tested for maximum observed plasma concentration in rats and is expressed in microgram/mL. It counts as ADME, organism-based. To be noted: rat. The essentials: as §1
Series [3] in a line: The compound was tested for the time to reach maximum observed plasma concentration in rats and is expressed in mins. The following applies: rat. It counts as ADME, organism-based. The essentials: as §1
A short description of series [4]: The compound was tested for percent absolute oral bioavailability (%F) in rats and value in parenthesis indicate percent relative standard deviation (% RSD). It counts as ADME, organism-based. The following applies: rat, in vivo, read-out: F (%RSD). The essentials:
as §1

In series [5] the target is T1, Gastrin/cholecystokinin type B receptor (Mus musculus, UniProt P56481).
T1 sequence (P56481 whole entry): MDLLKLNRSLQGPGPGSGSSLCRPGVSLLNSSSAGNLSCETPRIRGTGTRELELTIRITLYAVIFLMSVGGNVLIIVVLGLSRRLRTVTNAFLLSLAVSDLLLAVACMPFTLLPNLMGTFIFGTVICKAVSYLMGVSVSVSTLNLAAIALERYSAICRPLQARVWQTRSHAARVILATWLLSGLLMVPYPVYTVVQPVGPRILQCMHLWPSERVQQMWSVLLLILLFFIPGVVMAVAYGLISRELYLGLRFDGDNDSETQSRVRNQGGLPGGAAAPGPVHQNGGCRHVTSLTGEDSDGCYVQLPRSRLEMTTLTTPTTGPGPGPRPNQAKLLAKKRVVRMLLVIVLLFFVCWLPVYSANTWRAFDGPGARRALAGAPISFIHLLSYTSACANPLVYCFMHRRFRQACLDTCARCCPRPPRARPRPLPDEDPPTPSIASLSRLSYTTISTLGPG
Nature of the series: Binding affinity towards Cholecystokinin type B receptor (CCK-B) receptor in mouse cerebral cortex using [125I]bolton Hunter CCK-8 as radioligand. It is filed as tissue-based.

Series [6] has as its target T2, Cholecystokinin receptor type A (Rattus norvegicus, UniProt P30551).
T2 sequence (P30551 whole entry): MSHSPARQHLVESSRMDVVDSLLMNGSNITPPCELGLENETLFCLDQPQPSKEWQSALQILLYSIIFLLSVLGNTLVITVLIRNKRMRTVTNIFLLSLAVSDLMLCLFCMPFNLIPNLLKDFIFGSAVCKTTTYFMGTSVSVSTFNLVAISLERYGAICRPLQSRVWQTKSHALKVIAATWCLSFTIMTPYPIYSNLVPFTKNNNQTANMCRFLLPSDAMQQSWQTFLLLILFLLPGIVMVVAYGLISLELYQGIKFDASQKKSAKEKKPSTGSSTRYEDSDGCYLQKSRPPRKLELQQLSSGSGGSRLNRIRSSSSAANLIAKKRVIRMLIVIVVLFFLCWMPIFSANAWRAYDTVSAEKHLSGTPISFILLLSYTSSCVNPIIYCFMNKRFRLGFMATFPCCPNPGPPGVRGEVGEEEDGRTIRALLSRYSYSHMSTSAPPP
Nature of the series: Binding affinity towards Cholecystokinin type A receptor (CCK-A) receptor from rat pancreas using [125I]bolton Hunter CCK-8 as radioligand. The essentials: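 IC50 = concentration giving half-maximal inhibition of specific [125I]Bolton Hunter CCK-8 binding, with CCK-B sites from mouse cerebral cortex and CCK-A sites from rat pancreas. Weaker compounds given as % inhibition at 10 μM. Values are geometric means of at least three separate experiments; statistical errors 15% of the mean.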

Series [7] is described as follows: The compound was tested for percent absolute oral bioavailability (%F) in rats. It is filed as ADME, organism-based. The following applies: rat, in vivo. The essentials: as §1

`CN(C)c1cccc(-n2c(NNC(=O)Nc3cccc(C#N)c3)nc3ccccc3c2=O)c1` came in with a clearance in series [1] of 29.5 mL/min/kg. Moreover, the Cmax in series [2] turned out to be 910 ng/mL. In addition, the Tmax in series [3] is 25 min. Also, the bioavailability in series [4] amounted to 22%. In addition, the IC50 in series [5] came out at 14 nM; in series [6] it was 7100 nM.
`CC(C)Oc1cccc(-n2c(NNC(=O)Nc3cccc(C(=O)OC(C)(C)C)c3)nc3ccccc3c2=O)c1`: the clearance in series [1] amounted to 18 mL/min/kg. For the same compound, in series [7], the bioavailability is below 5%. In addition, in series [2], the maximum concentration (Cmax) was below 250 ng/mL. Also, the IC50 in series [5] worked out at 1.9 nM; in series [6], 2960 nM.
